Reference: ChEMBL document CHEMBL1799977, “Discovery of MK-0952, a selective PDE4 inhibitor for the treatment of long-term memory loss and mild cognitive impairment” (Bioorg Med Chem Lett, 2010)
pIC50: −log10 of the molar value. One block for each compound: values may come before it.

Legend:
Hepatocyte = assay: Increase in CYP3A4 protein level in human primary hepatocytes at 10 uM by Western blot analysis relative to rifampicin; assay type: ADME, cell-based
Method in brief: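 Human primary cultured hepatocytes exposed to 10 µM compound; CYP3A4 protein measured by Western blot relative to rifampicin at 10 µM.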

[1] = Inhibition of PDE4 activity in squirrel monkey whole blood assessed as inhibition of LPS-induced TNF-alpha release; assay type: tissue-based; conditions: Saimiri
Rattus norvegicus [2] = species on record: Rattus norvegicus; assay: Cognitive enhancing effect in Lister rat assessed as change in escape latency pretreated 90 mins before sample phase by water maze delayed matching to position test; assay type: functional; conditions: read-out: MED
Method in brief: (§1)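 Rats in a water maze with the platform moved daily, four 60 s trials per day over five days. Oral dosing in 0.5% methocel, 90 or 30 min before the sample trial. Savings score = escape latency difference between trials 1 and 2 over a 4 h delay. n = 10; Newman–Keuls test.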

[3] = Metabolic stability in human hepatocytes assessed as compound metabolism level; assay type: ADME, cell-based, Hepatocyte; conditions: read-out: Activity
[4] = Inhibition of PDE4 activity in rat whole blood assessed as inhibition of LPS-induced TNF-alpha release; assay type: tissue-based
Cytochrome P450 2C9 [5] = target: T1, Cytochrome P450 2C9 (Homo sapiens, UniProt P11712); assay: Inhibition of human CYP2C9; assay type: ADME
T1 sequence (P11712 whole entry): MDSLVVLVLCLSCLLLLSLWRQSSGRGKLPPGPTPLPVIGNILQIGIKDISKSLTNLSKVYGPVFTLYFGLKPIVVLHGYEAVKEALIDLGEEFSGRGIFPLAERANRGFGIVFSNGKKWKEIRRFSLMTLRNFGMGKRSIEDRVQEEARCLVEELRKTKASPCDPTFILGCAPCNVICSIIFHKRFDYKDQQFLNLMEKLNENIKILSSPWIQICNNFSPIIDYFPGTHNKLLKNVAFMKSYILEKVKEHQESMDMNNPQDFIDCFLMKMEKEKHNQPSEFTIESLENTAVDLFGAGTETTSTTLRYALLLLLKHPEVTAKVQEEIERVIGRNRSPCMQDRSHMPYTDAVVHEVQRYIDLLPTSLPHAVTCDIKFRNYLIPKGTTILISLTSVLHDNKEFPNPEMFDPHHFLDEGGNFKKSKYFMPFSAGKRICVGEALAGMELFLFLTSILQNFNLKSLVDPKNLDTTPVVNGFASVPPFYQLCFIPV

[6] = Half life in squirrel monkey at 10 mg/kg, po or 1 mg/kg, iv; assay type: ADME, organism-based; conditions: saimiri, in vivo
[7] = Metabolic stability in rhesus monkey hepatocytes assessed as compound metabolism level; assay type: ADME, cell-based, Macaca mulatta, Hepatocyte; conditions: read-out: Activity
Plasma [8] = assay: Drug level in plasma of Lister rat during conditional taste aversion test; assay type: ADME, cell-free
Method in brief: (§2)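 Male hooded Lister rats in the conditioned taste aversion test given oral compound in 0.5% methocel. Plasma and whole brain levels were measured on the tested animals 90 min post-dosing.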

Cytochrome P450 1A2 = target: T2, Cytochrome P450 1A2 (Homo sapiens, UniProt P05177); assay: Inhibition of human CYP1A2; assay type: ADME
T2 sequence (P05177 whole entry): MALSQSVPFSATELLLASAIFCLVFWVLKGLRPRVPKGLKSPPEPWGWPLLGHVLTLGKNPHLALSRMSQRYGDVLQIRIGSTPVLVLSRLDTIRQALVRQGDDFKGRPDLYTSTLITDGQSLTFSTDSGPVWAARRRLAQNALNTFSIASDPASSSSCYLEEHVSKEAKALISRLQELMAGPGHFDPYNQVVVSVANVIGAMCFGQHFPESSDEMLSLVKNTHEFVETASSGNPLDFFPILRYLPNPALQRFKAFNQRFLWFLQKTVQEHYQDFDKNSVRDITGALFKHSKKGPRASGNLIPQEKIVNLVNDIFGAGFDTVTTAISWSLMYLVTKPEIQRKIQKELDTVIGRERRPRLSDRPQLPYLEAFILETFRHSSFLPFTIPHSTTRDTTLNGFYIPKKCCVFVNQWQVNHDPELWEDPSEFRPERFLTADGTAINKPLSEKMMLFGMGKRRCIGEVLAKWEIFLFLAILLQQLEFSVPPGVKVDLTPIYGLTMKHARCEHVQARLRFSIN

Cytochrome P450 2D6 = Cytochrome P450 2D6 (Homo sapiens, UniProt P10635); assay: Inhibition of human CYP2D6; assay type: ADME
Cytochrome P450 2D6, sequence (P10635 whole entry): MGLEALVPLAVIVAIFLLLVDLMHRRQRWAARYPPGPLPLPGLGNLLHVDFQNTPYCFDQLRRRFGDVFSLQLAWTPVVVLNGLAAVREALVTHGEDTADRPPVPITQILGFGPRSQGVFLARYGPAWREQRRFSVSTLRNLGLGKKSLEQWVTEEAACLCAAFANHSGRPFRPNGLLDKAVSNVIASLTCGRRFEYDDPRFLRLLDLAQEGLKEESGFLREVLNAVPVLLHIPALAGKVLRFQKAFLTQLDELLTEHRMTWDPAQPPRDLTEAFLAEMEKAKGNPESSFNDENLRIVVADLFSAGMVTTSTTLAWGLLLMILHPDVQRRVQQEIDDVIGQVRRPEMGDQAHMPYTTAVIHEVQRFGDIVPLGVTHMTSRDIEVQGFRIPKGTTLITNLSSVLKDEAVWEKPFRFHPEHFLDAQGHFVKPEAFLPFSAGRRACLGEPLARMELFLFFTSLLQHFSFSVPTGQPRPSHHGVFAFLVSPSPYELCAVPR

Brain [9] = assay: Drug level in brain of Lister rat during conditional taste aversion test; assay type: ADME, tissue-based; conditions: in vivo, read-out: Drug uptake; method in brief: as §2
Brain [10] = assay: Drug level in brain of Lister rat during water maze delayed matching to position test; conditions: in vivo, read-out: Drug uptake
Plasma [11] = assay: Drug level in plasma of Lister rat during water maze delayed matching to position test
[12] = Oral bioavailability in squirrel monkey at 10 mg/kg; assay type: ADME, organism-based; conditions: saimiri, in vivo
[13] = Oral bioavailability in rhesus monkey at 10 mg/kg; assay type: ADME, organism-based, Macaca mulatta; conditions: in vivo
Rattus norvegicus [14] = species on record: Rattus norvegicus; assay: Ratio MED for cognitive enhancing effect in lister rat during water maze delayed matching to position test to MED for adverse effect in lister rat during conditional taste aversion test; assay type: functional
Method in brief: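 Therapeutic window as water maze MED over CTA MED. Water maze: rats dosed orally daily in 0.5% methocel before sample trial, 0.01–3.0 mg/kg, n = 10; four 60 s trials/day, 4 h inter-trial delay, savings score. CTA: water-deprived male hooded Lister rats, 20 min 0.1% saccharin on two conditioning days, oral dose immediately after; LiCl 30.0 mg/kg ip control; test-day intake.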

[15] = Oral bioavailability in rat at 10 mg/kg; assay type: ADME, organism-based; conditions: in vivo
[16] = Clearance in dog at 3 mg/kg, po or 1 mg/kg, iv; assay type: ADME, organism-based, Canis lupus familiaris; conditions: in vivo
[17] = Clearance in rhesus monkey at 10 mg/kg, po or 1 mg/kg, iv; assay type: ADME, organism-based, Macaca mulatta; conditions: in vivo
[18] = target: 3',5'-cyclic-AMP phosphodiesterase 4A (Homo sapiens, UniProt P27815); assay: Inhibition of PDE4A; conditions: pooled result: one value given for 3 cell lines, strains, targets or settings
3',5'-cyclic-AMP phosphodiesterase 4A, sequence (P27815 whole entry, the tested form may be a part): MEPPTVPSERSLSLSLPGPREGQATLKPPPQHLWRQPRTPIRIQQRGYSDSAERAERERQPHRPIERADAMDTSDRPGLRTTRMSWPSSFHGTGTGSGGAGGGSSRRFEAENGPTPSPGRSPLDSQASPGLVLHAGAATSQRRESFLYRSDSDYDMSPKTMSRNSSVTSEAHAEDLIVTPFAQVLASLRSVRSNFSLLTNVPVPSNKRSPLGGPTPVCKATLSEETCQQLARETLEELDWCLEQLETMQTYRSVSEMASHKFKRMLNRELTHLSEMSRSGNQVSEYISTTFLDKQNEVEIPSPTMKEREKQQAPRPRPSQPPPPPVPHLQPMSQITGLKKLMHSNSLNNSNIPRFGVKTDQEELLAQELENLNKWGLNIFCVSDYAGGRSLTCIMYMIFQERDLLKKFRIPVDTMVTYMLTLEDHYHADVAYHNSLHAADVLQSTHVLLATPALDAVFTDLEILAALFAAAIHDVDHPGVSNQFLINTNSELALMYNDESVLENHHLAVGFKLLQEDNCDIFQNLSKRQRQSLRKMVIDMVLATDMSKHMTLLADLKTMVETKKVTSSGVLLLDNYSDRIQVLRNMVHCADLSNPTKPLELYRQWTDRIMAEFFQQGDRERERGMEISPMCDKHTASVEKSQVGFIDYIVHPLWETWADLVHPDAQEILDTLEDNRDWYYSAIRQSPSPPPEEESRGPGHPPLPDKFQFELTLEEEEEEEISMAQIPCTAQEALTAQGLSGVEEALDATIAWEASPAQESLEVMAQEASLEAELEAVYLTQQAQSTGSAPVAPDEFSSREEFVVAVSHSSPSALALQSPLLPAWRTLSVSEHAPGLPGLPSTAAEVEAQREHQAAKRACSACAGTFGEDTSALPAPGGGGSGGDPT
Method in brief: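 Catalytic domains of PDE4A, B and D expressed as GST constructs in SF9 cells (baculovirus). IC50s are averages of at least two experiments.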

[19] = Half life in rat at 10 mg/kg, po or 3 mg/kg, iv; assay type: ADME, organism-based; conditions: in vivo
[20] = Drug excretion in bile cannulated male rat assessed as excretion of parent compound in bile at 3 mg/kg, iv using [3H]-labeled compound measured after 8 hrs; assay type: ADME, organism-based; design: dose 3 mg/kg, route intravenous; conditions: in vivo
Method in brief: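 Permanently bile-cannulated male rats dosed iv with tritiated compound (3 mg/kg, 100 μCi/kg); bile collected 0–8 h and parent expressed as % of total radioactivity.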

[21] = Half life in rhesus monkey at 10 mg/kg, po or 1 mg/kg, iv; assay type: ADME, organism-based, Macaca mulatta; conditions: in vivo
[22] = Clearance in squirrel monkey at 10 mg/kg, po or 1 mg/kg, iv; assay type: ADME, organism-based; conditions: saimiri, in vivo
[23] = Metabolic stability in female rat hepatocytes assessed as compound metabolism level; assay type: ADME, cell-based, Hepatocyte; conditions: read-out: Activity
CYP3A = CYP3A (Homo sapiens, UniProt P08684+P20815+P24462+Q9HB55); assay: Inhibition of human CYP3A; assay type: ADME
Rattus norvegicus [24] = species on record: Rattus norvegicus; assay: Induction of adverse effect in Lister rat assessed as induction of malaise by conditional taste aversion test; assay type: organism-based; conditions: in vivo
Method in brief: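 Singly housed male hooded Lister rats, water-deprived 22.5 h/day. On two conditioning days they had 20 min access to 0.1% saccharin, then received oral compound in 0.5% methocel, vehicle, or LiCl 30 mg/kg ip. Consumption on test day was compared with baseline (n = 6–8; Dunnett's test).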

[25] = Metabolic stability in male rat hepatocytes assessed as compound metabolism level; assay type: ADME, cell-based, Hepatocyte; conditions: read-out: Activity
Phosphodiesterase 4 = Phosphodiesterase 4 (Homo sapiens, UniProt P27815+Q08499+Q07343+Q08493); assay: Inhibition of PDE4 activity in human whole blood assessed as inhibition of LPS-induced TNF-alpha release
[26] = Metabolic stability in dog hepatocytes assessed as compound metabolism level; assay type: ADME, cell-based, Canis lupus familiaris, Hepatocyte; conditions: read-out: Activity
[27] = Inhibition of PDE4 activity in rhesus monkey whole blood assessed as inhibition of LPS-induced TNF-alpha release; assay type: tissue-based; conditions: Macaca mulatta
[28] = Clearance in rat at 10 mg/kg, po or 3 mg/kg, iv; assay type: ADME, organism-based; conditions: in vivo
[29] = Oral bioavailability in dog at 3 mg/kg; assay type: ADME, organism-based, Canis lupus familiaris; conditions: in vivo
[30] = Half life in dog at 3 mg/kg, po or 1 mg/kg, iv; assay type: ADME, organism-based, Canis lupus familiaris; conditions: in vivo
[31] = Drug level in rat brain at 5 mg/kg, po measured 90 mins post dose; assay type: ADME, organism-based; design: dose 5 mg/kg, route oral; conditions: read-out: Drug uptake
[32] = Drug level in rat plasma at 0.1 mg/kg, po measured 90 mins post dose; assay type: ADME, organism-based; design: dose 0.1 mg/kg, route oral
[33] = Drug level in rat plasma at 1 mg/kg, po measured 90 mins post dose; assay type: ADME, organism-based; design: dose 1 mg/kg, route oral
[34] = Drug level in rat brain at 0.1 mg/kg, po measured 90 mins post dose; assay type: ADME, organism-based; design: dose 0.1 mg/kg, route oral; conditions: read-out: Drug uptake
[35] = Drug level in rat brain at 10 mg/kg, po measured 90 mins post dose; assay type: ADME, organism-based; design: dose 10 mg/kg, route oral; conditions: read-out: Drug uptake
[36] = Drug level in rat brain at 0.5 mg/kg, po measured 90 mins post dose; assay type: ADME, organism-based; design: dose 0.5 mg/kg, route oral; conditions: read-out: Drug uptake
[37] = Drug level in rat plasma at 10 mg/kg, po measured 90 mins post dose; assay type: ADME, organism-based; design: dose 10 mg/kg, route oral
[38] = Drug level in rat plasma at 0.5 mg/kg, po measured 90 mins post dose; assay type: ADME, organism-based; design: dose 0.5 mg/kg, route oral
[39] = Drug level in rat brain at 1 mg/kg, po measured 90 mins post dose; assay type: ADME, organism-based; design: dose 1 mg/kg, route oral; conditions: read-out: Drug uptake
[40] = Drug level in rat plasma at 5 mg/kg, po measured 90 mins post dose; assay type: ADME, organism-based; design: dose 5 mg/kg, route oral
[41] = Ratio IC50 for PDE4 activity in human whole blood to IC50 for PDE4; assay type: tissue-based
Method in brief: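 Ratio of two IC50s. The numerator is from human whole blood stimulated with LPS, read as inhibition of TNF-α release. The denominator (PDE4QT) is the mean of the IC50s on the PDE4A, B and D catalytic domains. These were expressed as GST constructs in Sf9 cells by baculovirus. Each IC50 is the average of at least two experiments.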

Cytochrome P450 2C9 [42] = target: T1, Cytochrome P450 2C9; assay: Competitive inhibition of CYP2C9; assay type: ADME
Rattus norvegicus [43] = species on record: Rattus norvegicus; assay: Cognitive enhancing effect in Lister rat assessed as change in escape latency pretreated before sample phase by water maze delayed matching to position test; assay type: functional; conditions: read-out: MED; method in brief: as §1

- Activity (Hepatocyte): 23%
- pIC50 [1]: 7.28
- metabolised [3]: 2%
- pIC50 [4]: 6.35
- pIC50 (Cytochrome P450 2C9 [5]): < 4.00
- half-life [6]: 4.3 h
- metabolised [7]: 10%
- concentration (Plasma [8]): 12.1 µM
- pIC50 (Cytochrome P450 1A2): < 4.00
- pIC50 (Cytochrome P450 2D6): < 4.00
- concentration (Brain [9]): 0.29 µM
- concentration (Brain [10]): 0.0092 µM
- concentration (Plasma [11]): 0.39 µM
- bioavailability [12]: 41%
- bioavailability [13]: 77%
- bioavailability [15]: 38%
- clearance [16]: 0.222 L/h/kg
- clearance [17]: 0.078 L/h/kg
- pIC50 [18]: 9.28
- half-life [19]: 3.5 h
- Activity [20]: > 35%
- half-life [21]: 6.5 h
- clearance [22]: 0.102 L/h/kg
- metabolised [23]: 20%
- pIC50 (CYP3A): < 4.00
- metabolised [25]: 5%
- IC50 (Phosphodiesterase 4): 0.55 µM
- metabolised [26]: 30%
- pIC50 [27]: 6.03
- clearance [28]: 0.06 L/h/kg
- bioavailability [29]: 100%
- half-life [30]: 6.6 h
Structure (SMILES): O=C(NC1CC1)c1cn(-c2cccc(-c3ccc([C@@H]4C[C@H]4C(=O)O)c(F)c3)c2)c2ncccc2c1=O
- minimal effective dose (Rattus norvegicus [2]): 0.1 mg/kg
- Ratio (Rattus norvegicus [14]): 100
- MED (Rattus norvegicus [24]): 10 mg/kg

- concentration at 1.5 h [31]: 0.29 µM
- concentration at 1.5 h [32]: 0.59 µM
- concentration at 1.5 h [33]: 3.41 µM
- concentration at 1.5 h [34]: 0.012 µM
- concentration at 1.5 h [35]: 0.59 µM
- concentration at 1.5 h [36]: 0.047 µM
- concentration at 1.5 h [37]: 18.8 µM
- concentration at 1.5 h [38]: 1.34 µM
- concentration at 1.5 h [39]: 0.11 µM
- concentration at 1.5 h [40]: 8.19 µM
Structure (SMILES): O=C(NC1CC1)c1cn(-c2cccc(-c3ccc([C@@H]4C[C@H]4C(=O)[O-])c(F)c3)c2)c2ncccc2c1=O.[Na+]

- pIC50 [4]: 7.19
- concentration (Plasma [8]): 0.828 µM
- concentration (Brain [9]): 0.048 µM
- pIC50 (Cytochrome P450 2C9 [42]): 4.40
- concentration (Brain [10]): 0.015 µM
- concentration (Plasma [11]): 0.258 µM
- pIC50 [18]: 8.29
- IC50 (Phosphodiesterase 4): 0.19 µM
Structure (SMILES): O=C(NC1CC1)c1cn(-c2cccc(C#Cc3ccc[n+]([O-])c3)c2)c2ncccc2c1=O [MK-0873]
- Ratio IC50 [41]: 37
- minimal effective dose (Rattus norvegicus [43]): 0.3 mg/kg
- MED (Rattus norvegicus [24]): 1 mg/kg
